Data reported in ChEMBL document CHEMBL4265908, “Structure-activity and structure-property relationships of novel Nrf2 activators with a 1,2,4-oxadiazole core and their therapeutic effects on acetaminophen (APAP)-induced acute liver injury” (Eur J Med Chem, 2018).
In brackets after ≈: the same amount, converted by molar mass. Activity calls are given as the source filed them. The calls are words filed in the database; no cut-off is given here.

Tests used:
[1] = target: T1, Nuclear factor erythroid 2-related factor 2 (Homo sapiens) (UniProt Q16236); assay: Activation of Nrf2 in human LO2 cells assessed as increase in HO-1 mRNA expression level by qRT-PCR analysis; assay type: cell-based
T1 sequence (whole entry): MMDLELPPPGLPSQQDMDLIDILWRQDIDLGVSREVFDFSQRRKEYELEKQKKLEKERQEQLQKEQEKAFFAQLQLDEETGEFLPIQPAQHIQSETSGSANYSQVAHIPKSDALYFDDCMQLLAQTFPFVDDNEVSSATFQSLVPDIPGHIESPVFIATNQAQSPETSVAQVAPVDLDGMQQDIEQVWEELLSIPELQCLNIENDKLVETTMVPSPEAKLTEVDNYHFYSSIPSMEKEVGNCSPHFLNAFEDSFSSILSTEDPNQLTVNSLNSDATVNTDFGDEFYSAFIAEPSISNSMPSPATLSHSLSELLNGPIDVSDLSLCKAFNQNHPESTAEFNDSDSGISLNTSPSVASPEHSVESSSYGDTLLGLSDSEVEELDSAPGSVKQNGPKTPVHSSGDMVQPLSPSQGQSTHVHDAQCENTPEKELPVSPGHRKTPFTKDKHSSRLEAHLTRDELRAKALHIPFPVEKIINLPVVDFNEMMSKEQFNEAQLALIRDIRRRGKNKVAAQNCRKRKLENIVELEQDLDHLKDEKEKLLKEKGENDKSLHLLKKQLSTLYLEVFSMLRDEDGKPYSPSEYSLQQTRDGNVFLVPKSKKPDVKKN
How it was run: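 LO2 cells in DMEM with 10% FBS were exposed to 0, 2.5, 5, 10, 20 or 40 μM compound for 12 h. Transcripts measured by qRT-PCR: 40 cycles of 95 °C for 5 s and 60 °C for 30 s. Normalized to GAPDH and expressed as fold over the untreated control. Mean ± SD, n = 3.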

[2] = target: T1, Nuclear factor erythroid 2-related factor 2 (Homo sapiens); assay: Activation of Nrf2 in human LO2 cells cotreated with Nrf2 siRNA assessed as increase in NQO1 mRNA expression level at 20 uM by qRT-PCR analysis; assay type: cell-based
How it was run: (§1)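 LO2 cells plated at 7 × 10^5 per 60 mm dish and transfected with 50 nM Nrf2 siRNA (scrambled siRNA as control). After 24 h, fresh medium was added and cells grown a further 48 h. Then 20 μM compound for 12 h. Nrf2, NQO1, GCLM and HO-1 mRNA measured by qRT-PCR, normalized to GAPDH, as fold over control.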

[3] = test system: Mus musculus; assay: In vivo activation of Nrf2 in APAP-induced liver injury in C57BL/6 mouse assessed as increase in HO-1 mRNA expression level administered ip for 7 consecutive days followed by APAP challenge 1 hr post last compound dose and measured after 24 hrs by qRT-PCR analysis; assay type: functional, organism-based
How it was run: (§2)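 Female C57BL/6 mice (20–25 g, n = 10/group) received 10, 50 or 100 mg/kg/day ip in saline for 7 days. One hour after the last dose they received APAP 300 mg/kg in saline. Killed 24 h later. Serum ALT/AST by kit. Liver homogenates (pH 7.0 phosphate) used for GSH (A420, μmol/g protein), GST (A412, U/mg protein) and SOD. Liver also analyzed by western blot (β-actin normalized), qRT-PCR (GAPDH normalized) and H&E.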

[4] = test system: Mus musculus; assay: In vivo activation of Nrf2 in APAP-induced liver injury in C57BL/6 mouse assessed as increase in HO-1 protein expression level at 10 to 100 mg/kg, ip administered for 7 consecutive days followed by APAP challenge 1 hr post last compound dose and measured after 24 hrs by Western blot analysis; assay type: functional, organism-based; how it was run: as §2
[5] = target: T1, Nuclear factor erythroid 2-related factor 2 (Homo sapiens); assay: Induction of Nrf2 nuclear translocation in human LO2 cells assessed as Nrf2 binding to antioxidant response element after 12 hrs by DAPI staining based immunofluorescence assay; assay type: cell-based
How it was run: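 LO2 cells grown on coverslips for 24 h, then treated 12 h with compound (5 or 20 μM); 80 μM tBHQ served as reference. Cells fixed, probed with anti-Nrf2 and a DyLight 488 anti-rabbit secondary, nuclei stained with DAPI. Imaged by confocal microscopy.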

[6] = Intrinsic aqueous solubility of the compound by potentiometric titration method; assay type: physicochemical
How it was run: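 Intrinsic aqueous solubility and logD at pH 7.4 determined by Avdeef-Bucher potentiometric titration on a pION Gemini Profiler.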

[7] = test system: Mus musculus; assay: In vivo activation of Nrf2 in APAP-induced liver injury in C57BL/6 mouse assessed as increase in Nrf2 mRNA expression level administered ip for 7 consecutive days followed by APAP challenge 1 hr post last compound dose and measured after 24 hrs by qRT-PCR analysis; assay type: functional, organism-based; how it was run: as §2
[8] = test system: HepG2; assay: Cytotoxicity against human HepG2 cells at 80 uM after 24 hrs by MTT assay; assay type: cell-based; details: hepg2, 24 h
[9] = test system: L02; assay: Hepatoprotective activity against APAP-induced cell injury in human LO2 cells assessed as increase in cell viability at 20 uM pretreated for 24 hrs followed by APAP treatment measured after 24 hrs by MTT assay; assay type: functional
How it was run: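 LO2 cells plated for 12 h and pretreated for 24 h with 5, 10 or 20 μM compound. One arm was first transfected with 50 nM Nrf2 siRNA before receiving 20 μM compound. Medium then replaced with medium containing 8 mM APAP for 24 h. Viability by MTT at A570. Mean ± SD of three experiments.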

[10] = target: T1, Nuclear factor erythroid 2-related factor 2 (Homo sapiens); assay: Activation of Nrf2 in human LO2 cells cotreated with Nrf2 siRNA assessed as increase in HO-1 mRNA expression level at 20 uM by qRT-PCR analysis; assay type: cell-based; how it was run: as §1
[11] = target: T1, Nuclear factor erythroid 2-related factor 2 (Homo sapiens); assay: Activation of Nrf2 in human LO2 cells cotreated with Nrf2 siRNA assessed as increase in Nrf2 mRNA expression level at 20 uM by qRT-PCR analysis; assay type: cell-based; how it was run: as §1
[12] = target: T1, Nuclear factor erythroid 2-related factor 2 (Homo sapiens); assay: Activation of Nrf2 in human HepG2-ARE-C8 cells assessed as induction of ARE-mediated luciferase activity at 40 uM after 24 hrs by luciferase reporter gene assay relative to control; assay type: cell-based
How it was run: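 HepG2-ARE-C8 cells stably carrying ARE-luciferase, grown in DMEM with 10% FBS at 37 °C and 5% CO2. Seeded at 5 × 10^4 cells/well, left overnight, then given compound diluted from a 10 mM DMSO stock for 24 h. Cells lysed and luciferase read as RLU. Inductivity = (RLUtest − RLUblank)/(RLUcontrol − RLUblank), with DMSO as control. Mean ± SEM of three experiments.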

[13] = test system: Mus musculus; assay: In vivo activation of Nrf2 in APAP-induced liver injury in C57BL/6 mouse assessed as increase in NQO1 mRNA expression level administered ip for 7 consecutive days followed by APAP challenge 1 hr post last compound dose and measured after 24 hrs by qRT-PCR analysis; assay type: functional, organism-based; how it was run: as §2
[14] = test system: Mus musculus; assay: Hepatoprotective activity against APAP-induced liver injury in C57BL/6 mouse assessed as decrease in APAP-induced cell necrosis administered ip for 7 consecutive days followed by APAP challenge 1 hr post last compound dose and measured after 24 hrs by hematoxylin/eosin staining based assay; assay type: functional, organism-based; how it was run: as §2
[15] = test system: Mus musculus; assay: Hepatoprotective activity against APAP-induced liver injury in C57BL/6 mouse assessed as increase in GST levels administered ip for 7 consecutive days followed by APAP challenge 1 hr post last compound dose and measured after 24 hrs; assay type: functional, organism-based; how it was run: as §2

Activity [1]: Dose-dependent effect
Activity [2]: Active
Activity [5]: Dose-dependent effect
solubility [6]: 250 µM (≈ 68.3 µg/mL)
Activity [10]: Active
Activity [11]: Active
Activity [12]: 48.7
SMILES: Cc1ccc(-c2noc(-c3ccc(F)c(F)c3)n2)cn1
Activity [3]: Dose-dependent effect
Activity [4]: Active
Activity [7]: Dose-dependent effect
Activity [8]: Non-Toxic
Activity [9]: 80%
Activity [13]: Dose-dependent effect
Activity [14]: Dose-dependent effect
Activity [15]: Dose-dependent effect
